MrgX1 antag: blocks BAM8-22 activation of human MrgX1 receptor | AID 588676 | 310,000 compounds, 1.3% hits | MRGX1-HEK293 calcium flux, Fluo-4, BAM8-22 antagonism; stronger effect = lower value | B-score at 10 µM;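 active = calcium-response B-score plate-corrected more than 3 library SD below zero, starting fluorescence within 5 deviations, no agonist response on first addition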;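 note: peak minus trough fluorescence over baseline after final BAM8-22 challenge near maximal dose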
MrgX1 agonist: activates human MrgX1 receptor signaling; 310,000 compounds, 0.44% hits; MrgX1-HEK293 cells, Fluo-4 calcium fluorescence, agonist mode; stronger effect = higher value; B-score at 10 µM;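 active = calcium response B-score plate-corrected fluorescence ratio at least 3 library SD, with starting fluorescence B-score inside 5 SD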
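Material – MrgX1-expressing HEK293 cells · Input – 15,000 cells seeded per well · Dosing – compound as first of three additions · Times – overnight seeding, then 1 h dark dye loading · Measured by – kinetic Fluo-4 NW fluorescence of intracellular calcium · Read-out – B-scored fluorescence response ratio · Benchmarks – positive and negative control wells on each plate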
RGS4 inh: human RGS4 inhibition; P49798; HEK293 M3R/RGS4 inducible, Fluo-4 calcium flux; stronger effect = higher value; triggered by carbachol at its EC20; B-score at 10 µM; 310,000 compounds, 0.45% hits; AID 463165;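 active = B-score, a plate-corrected calcium signal, over three deviations above library mean, with baseline fluorescence within five deviations of library mean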;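 note: RGS4 expression induced by doxycycline in cells with stable M3 receptor; B-score is computed from the integrated fluorescence ratio over baseline after carbachol; higher B-score means a larger calcium signal and so more RGS4 inhibition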
Target sequence (P49798 whole entry, looked up): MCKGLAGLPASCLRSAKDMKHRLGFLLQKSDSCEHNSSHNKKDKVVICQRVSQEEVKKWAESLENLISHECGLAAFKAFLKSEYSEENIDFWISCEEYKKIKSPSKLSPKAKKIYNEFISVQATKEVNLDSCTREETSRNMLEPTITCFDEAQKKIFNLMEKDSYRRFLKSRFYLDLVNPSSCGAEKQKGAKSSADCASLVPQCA
RGS4 pot: potentiators or activators of RGS4; HEK293 M3R/inducible RGS4, carbachol calcium flux Fluo4; stronger effect = lower value; B-score at 10 µM; 310,000 compounds, 0.92% hits; AID 463111;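 active = B-score of the integrated calcium signal more than 4 SD below the library mean, with starting fluorescence not abnormally high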;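 note: negative B-score means reduced calcium response which marks RGS4 activation or potentiation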
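Material: M3R-expressing HEK293 line, RGS4 induced by doxycycline | Schedule: Overnight RGS4 induction, 30 min dye load 37 °C, 20 min compound RT | Measured by: Fluo4 fluorescence kinetic imaging of calcium | Read-out: Integrated calcium ratio converted to B score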
MrgX1 allo act: allosterically activates human MrgX1 receptor signaling. 310,000 compounds, 0.63% hits. AID 588675. Q96LB2. B-score at 10 µM. MrgX1-HEK293, Fluo-4 calcium flux, FDSS; stronger effect = higher value;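 active = plate-corrected calcium response at least 3 library SD above typical, normal starting fluorescence, not activating the receptor alone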;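 note: compound read alongside a low EC10 to EC30 dose of BAM8-22 agonist; peak minus trough fluorescence over baseline measured at the second addition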
RGS4 act valid: confirmation of RGS4 activators. HEK293 M3R/RGS4 inducible, carbachol calcium flux Fluo4. AID 602282. 1,100 compounds, 89% hits. inhibition, % at 10 µM. shares compounds with RGS4 pot;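 active = inhibition above 3 SD of the buffer control wells, cut at about 41% in these data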;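 note: signal is the integrated peak-minus-minimum Fluo4 fluorescence over baseline ratio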
M3R Ca counter: RGS4 activator counter-screen hit in non-induced cells; 1,100 compounds, 82% hits; AID 602283; HEK293 M3R non-induced RGS4, Fluo4 calcium flux; after carbachol challenge at its EC90; inhibition, % at 10 µM; shares compounds with RGS4 pot;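 active = inhibition exceeding 3 SD of buffer-only control wells, cut at about 26% in these data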;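 note: percent drop in integrated peak-minus-baseline over baseline Fluo4 ratio after carbachol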
Starred values were filed as active, the others as inactive; i = inactive; · = no result shown. Sampled rows, rich in hits. Any-hit rate of the full collection: about 3.5%.

SMILES | MrgX1 antag | MrgX1 agonist | RGS4 inh | RGS4 pot | MrgX1 allo act | RGS4 act valid | M3R Ca counter
C=CCc1cccc(/C=N/n2cnnc2)c1O | i | i | i | i | i | · | ·
CCc1nc(SCC(=O)NCc2ccco2)c2c3c(sc2n1)CCCC3 | i | i | i | i | i | · | ·
COc1ccc(N(C(=O)Nc2ccc(Cl)cc2)C2=NCCC2)cc1 | i | i | i | -10* | i | 78* | 38*
CCOc1cnc(-c2c(-c3c(Cl)cccc3Cl)noc2C)o1 | i | i | i | -8.5* | i | 90* | 61*
COc1cccc(CNC(=O)CCC2CCCN(C(=O)c3ccc(C)nc3)C2)c1 (configuration not stated) | i | i | i | i | i | · | ·
Cc1ccc2nc(SCC(=O)O)nc(C)c2c1 | i | i | i | i | i | · | ·
COc1ccc2nc3sc(C(=O)NCCCN4CCc5ccccc5C4)cc3cc2c1 | i | i | i | -8.2* | i | 74* | 84*
CC(C)c1[nH]nc2c1C(c1cccnc1)C(C#N)=C(N)O2 (configuration not stated) | i | i | i | i | i | · | ·
N#Cc1c(N2CCN(C(=O)c3ccccc3)CC2)nc(-c2ccccc2)c2c1CCCC2 | i | i | i | -7.9* | i | 90* | 54*
C#CCOCCOCCOCCNc1nc(N2CCN(C(=O)CCCCCCCCCCNC(=O)[C@@H](CCSC)n3cc(CCO)nn3)CC2)nc(N2CCN(C(=O)CCCCCCCCCCNC(=O)[C@H](CCCN=C(N)N)n3cc(C[C@@H](C)CC)nn3)CC2)n1 | i | i | · | · | i | · | ·
Cc1ccc(Cl)cc1NC1=NC(=S)N(C(C)C)C12CCCCC2 | i | i | i | -8.3* | i | 80* | 41*
CCCCC1C(=O)CC[C@H]2[C@@H]1CC(=O)[C@@H]2C/C=C\CCCC(=O)O (some centres not stated) | i | i | i | i | i | · | ·
COc1ccc(NC(=O)c2cc(-c3cc(Cl)ccc3O)n[nH]2)c(OC)c1 | i | i | i | i | i | · | ·
CCOc1ccc(S(=O)(=O)NC(C)(C)C)cc1-c1nc2c(C(C)(C)C)nn(C)c2c(=O)[nH]1 | i | i | i | -10* | i | 76* | 46*
CSc1nsc(SC)c1C(=O)Nc1ccc(C(C)(C)C)cc1 | i | i | i | -11* | i | 93* | 79*
CC(=O)OCC1=C(C(=O)O)N2C(=O)C(NC(=O)c3ccc(F)cc3)C2SC1 (configuration not stated) | i | i | i | i | i | · | ·
Cc1ccc(-c2nnc(N3CCN(c4ccccn4)CC3)c3ccccc23)cc1 | i | i | i | -7.7* | i | 94* | 91*
COc1cc(C)ccc1S(=O)(=O)N1CCN(C23CC4CC(CC(C4)C2)C3)CC1 | i | i | i | -8.9* | i | 92* | 80*
OC(Cc1nc2ccccc2[nH]1)c1ccccc1Cl (configuration not stated) | i | i | i | -8.2* | i | 0 | 0
Cc1cc(C)c2nc(N3CCCN(C(=O)c4ccco4)CC3)c(C#N)cc2c1 | i | i | i | i | i | · | ·
Cc1ccc(SCC(=O)Nc2cccc(C)c2)cc1 | i | i | i | i | i | · | ·
O=C(Nc1ccc(N2CCOCC2)c(Cl)c1)c1ccccc1Cl | i | i | i | i | i | · | ·
CCOC(=O)C(=CNc1cc(Cl)c(-c2ccco2)c(Cl)c1)C(=O)OCC | i | i | i | -7.8* | i | 82* | 84*
COC(=O)c1ccc(/C=C/c2c(-c3ccc(OC)cc3)oc3ccc(N4CCOCC4)cc23)cc1 | i | i | i | i | i | · | ·
COCc1ccc(C(=O)N(C)C2CCCN(Cc3ccccc3F)C2)o1 (configuration not stated) | i | i | i | -8.6* | i | 56* | 0

Screens as filed in PubChem.
